Drawing on ChEMBL document CHEMBL1926586, “A new class of antimalarial dioxanes obtained through a simple two-step synthetic approach: rational design and structure-activity relationship studies” (J Med Chem, 2011), this text covers IC50 and selectivity ratio for 16 compounds.

Data set [1] relates to Plasmodium falciparum. Briefly: Antimalarial activity against chloroquine-sensitive Plasmodium falciparum D10 infected in human type A-positive red blood cells assessed as parasite lactate dehydrogenase activity after 72 hrs by spectrophotometric analysis. The data set is classed as functional, organism-based. The conditions noted are these: D10, 72 h. In a few lines:
(§1)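 Parasites were cultured in human type A-positive red blood cells at 5% hematocrit. Medium was RPMI 1640 with 1% AlbuMax, 0.01% hypoxanthine, 20 mM Hepes and 2 mM glutamine. Cultures were held at 37 °C under 1% O2, 5% CO2, 94% N2. Compounds were dissolved in water or DMSO, then diluted in medium. Values are mean ± SD of three experiments in duplicate.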

The subject of data set [2] is Plasmodium falciparum. Briefly: Antimalarial activity against chloroquine-resistant Plasmodium falciparum W2 infected in human type A-positive red blood cells assessed as parasite lactate dehydrogenase activity after 72 hrs by spectrophotometric analysis. The settings on record: W2, 72 h. The data set is classed as functional, organism-based. In a few lines: as §1

The nature of data set [3]: Therapeutic index, ratio of IC50 for human HMEC1 cells to IC50 for chloroquine-resistant Plasmodium falciparum W2. Format: cell-based. The settings on record: read-out: Ratio IC50.
Data set [4] can be described thus: Cytotoxicity against human HMEC1 cells after 72 hrs by MTT assay. The conditions noted are these: HMEC-1, 72 h. Format: cell-based.

For orientation: IC50 means the concentration that gives 50% inhibition.

`COC(=O)[C@H]1CC(C)(C)OO[C@@]1(C)OC` (mixture of isomers): the IC50 in the data set with Plasmodium falciparum [1] and in the data set with Plasmodium falciparum [2] was more than 30 µM throughout.

As to `CCCCC1(CCCC)C[C@H](C(=O)OC)[C@](CCCC)(OC)OO1` (mixture of isomers), the selectivity ratio in data set [3] is 90. In addition, the IC50 is 108 µM in data set [4], 2.9 µM with Plasmodium falciparum [1] and 1.2 µM in the data set on Plasmodium falciparum [2].

Regarding `CCCCC1(CCCC)C[C@H](C(=O)OC)[C@](C)(OC)OO1` (mixture of isomers), the IC50 came to 7.4 µM in the data set with Plasmodium falciparum [1] and 2.5 µM with Plasmodium falciparum [2].

For `CCCC[C@@]1(C)C[C@H](C(=O)OC)[C@@](C)(OC)OO1` (mixture of isomers), the IC50 came to 17.7 µM with Plasmodium falciparum [1] and 6.4 µM in the data set with Plasmodium falciparum [2].

Take `CCCCC1(CCCC)C[C@H](C(=O)OC)[C@@](CCCC)(OC)OO1` (racemic): the IC50 in the data set with Plasmodium falciparum [1] stood at 2.3 µM; in the data set on Plasmodium falciparum [2] it was 1.2 µM.

On to `CCCC[C@@]1(C)C[C@H](C(=O)OC)[C@](CCCC)(OC)OO1` (mixture of isomers), for which, in data set [3], the selectivity ratio turned out to be 90. For the same compound, the IC50 in data set [4] was 167 µM; in the data set on Plasmodium falciparum [1] it was 2.6 µM; in the data set with Plasmodium falciparum [2], 1.3 µM.

Take `CCCCC1(CCCC)C[C@H](C(=O)OC)[C@@](C)(OC)OO1` (mixture of isomers): the selectivity ratio in data set [3] was 90. Besides, the IC50 in data set [4] was 98.3 µM; in the data set with Plasmodium falciparum [1], 2.6 µM; in the data set with Plasmodium falciparum [2], 0.8 µM.

For the compound `CCCC[C@@]1(C)C[C@H](C(=O)OC)[C@](C)(OC)OO1` (mixture of isomers), the results for the IC50 with Plasmodium falciparum [1] and in the data set with Plasmodium falciparum [2] were 12.6 µM and 11.8 µM, respectively.

Take `CCCC[C@]1(C)C[C@H](C(=O)OC)[C@](CCCC)(OC)OO1` (mixture of isomers): the IC50 in the data set with Plasmodium falciparum [1] stood at 4.2 µM; in the data set on Plasmodium falciparum [2] it was 1.5 µM.

In the case of `CCCC[C@]1(C)C[C@H](C(=O)OC)[C@](C)(OC)OO1` (mixture of isomers), the IC50 in the data set on Plasmodium falciparum [1] was found to be 8.5 µM; in the data set on Plasmodium falciparum [2], 4.9 µM.

With `CCCC[C@]1(C)C[C@H](C(=O)OC)[C@@](CCCC)(OC)OO1` (mixture of isomers), the IC50 with Plasmodium falciparum [1] was 12.3 µM; in the data set on Plasmodium falciparum [2], 5 µM.

On to `CCCC[C@@]1(OC)OOC(C)(C)C[C@@H]1C(=O)OC` (mixture of isomers), for which the selectivity ratio in data set [3] was determined as 90. The IC50 is more than 384 µM in data set [4], 3.7 µM with Plasmodium falciparum [1] and 1.5 µM in the data set with Plasmodium falciparum [2].

In the case of `CC/C=C/[C@H](CC)C[C@@]1(C)C[C@@H](CC)[C@@H](CC(=O)OC)OO1` [PLAKORTIN], the results for the IC50 in the data set with Plasmodium falciparum [1] and in the data set on Plasmodium falciparum [2] were 0.9 µM and 0.4 µM, respectively.

For the compound `CCCC[C@]1(OC)OOC(C)(C)C[C@@H]1C(=O)OC` (mixture of isomers), the IC50 in the data set with Plasmodium falciparum [1] and in the data set with Plasmodium falciparum [2] was more than 30 µM each time.

As for `CCCC[C@]1(C)C[C@H](C(=O)OC)[C@@](C)(OC)OO1` (mixture of isomers), the IC50 was found to be 17.7 µM in the data set on Plasmodium falciparum [1] and 8.4 µM in the data set on Plasmodium falciparum [2].

As to `CC[C@@]1(OC)OOC(C)(C)C[C@@H]1C(=O)OC` (mixture of isomers), the IC50 in the data set with Plasmodium falciparum [1] and with Plasmodium falciparum [2] was more than 30 µM each time.
